Experiments:
[1] = biological target: T1, 5-hydroxytryptamine receptor 1A (Rattus norvegicus, UniProt P19327); experiment: Inhibition of 8-OH DPAT binding to rat hydroxytryptamine 1A receptor
T1 sequence (P19327 whole entry): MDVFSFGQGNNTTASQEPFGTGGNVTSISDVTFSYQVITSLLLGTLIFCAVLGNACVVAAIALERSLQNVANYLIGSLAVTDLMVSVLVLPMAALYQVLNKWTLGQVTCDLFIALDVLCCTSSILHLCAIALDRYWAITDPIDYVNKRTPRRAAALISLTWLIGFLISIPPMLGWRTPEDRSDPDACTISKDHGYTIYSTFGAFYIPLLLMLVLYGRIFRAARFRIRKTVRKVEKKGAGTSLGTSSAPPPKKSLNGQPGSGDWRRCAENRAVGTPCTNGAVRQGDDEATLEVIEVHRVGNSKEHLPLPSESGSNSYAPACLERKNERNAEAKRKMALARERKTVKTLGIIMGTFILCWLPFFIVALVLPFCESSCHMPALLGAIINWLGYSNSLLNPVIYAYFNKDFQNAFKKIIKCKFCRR

[2] = biological target: Sodium-dependent serotonin transporter (Rattus norvegicus, UniProt P31652); experiment: Inhibition of [3H]5-HT re-uptake in rat synaptosomes; type: subcellular, Brain
Sodium-dependent serotonin transporter, sequence (P31652 whole entry): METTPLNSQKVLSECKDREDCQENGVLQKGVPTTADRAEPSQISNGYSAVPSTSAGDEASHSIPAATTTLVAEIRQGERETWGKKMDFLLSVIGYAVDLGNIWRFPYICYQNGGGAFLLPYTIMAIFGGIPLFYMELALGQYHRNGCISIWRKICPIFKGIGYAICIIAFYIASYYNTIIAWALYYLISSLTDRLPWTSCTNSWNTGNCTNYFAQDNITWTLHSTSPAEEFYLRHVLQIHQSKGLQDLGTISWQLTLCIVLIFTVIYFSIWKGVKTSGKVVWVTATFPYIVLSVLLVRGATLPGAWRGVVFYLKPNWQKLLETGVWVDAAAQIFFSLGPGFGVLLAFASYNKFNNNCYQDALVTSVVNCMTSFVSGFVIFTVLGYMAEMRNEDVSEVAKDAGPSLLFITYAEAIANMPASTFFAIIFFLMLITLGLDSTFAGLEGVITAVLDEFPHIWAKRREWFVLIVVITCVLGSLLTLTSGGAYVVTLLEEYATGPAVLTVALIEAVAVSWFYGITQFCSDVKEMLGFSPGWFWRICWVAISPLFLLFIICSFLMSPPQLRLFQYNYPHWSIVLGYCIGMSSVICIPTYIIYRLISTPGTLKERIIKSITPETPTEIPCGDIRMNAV

[3] = biological target: D(2) dopamine receptor (Rattus norvegicus, UniProt P61169); experiment: Displacement of [3H]spiperone from dopamine D2 receptor of rat striatal membranes; type: cell membranes, Membrane
D(2) dopamine receptor, sequence (P61169 whole entry): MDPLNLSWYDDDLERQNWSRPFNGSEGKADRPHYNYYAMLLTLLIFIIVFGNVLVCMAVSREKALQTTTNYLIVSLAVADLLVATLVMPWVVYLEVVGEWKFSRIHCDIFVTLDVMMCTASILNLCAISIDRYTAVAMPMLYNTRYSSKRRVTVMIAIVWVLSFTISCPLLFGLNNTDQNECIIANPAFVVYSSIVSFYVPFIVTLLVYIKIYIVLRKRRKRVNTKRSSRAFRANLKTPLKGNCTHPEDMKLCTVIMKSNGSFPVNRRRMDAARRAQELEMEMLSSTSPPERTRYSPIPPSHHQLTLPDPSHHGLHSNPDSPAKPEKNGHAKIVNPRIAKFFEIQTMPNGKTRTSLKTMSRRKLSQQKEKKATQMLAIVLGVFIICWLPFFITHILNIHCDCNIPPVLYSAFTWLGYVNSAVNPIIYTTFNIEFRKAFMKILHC
Summary of the method: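 IC50 from 5–10 compound concentrations, each in triplicate, taken as the concentration (nM) giving 50% inhibition of specific radioligand binding.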

[4] = test system: Rattus norvegicus; experiment: Dose required to inhibit ultrasonic vocalisation on peroral administered; type: functional; conditions: po, read-out: ID50 (the source's name)
Summary of the method: (§1)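 Rat ultrasonic vocalization test. In a priming session, up to 10 grid-floor shocks were given (1.8 mA, 0.3 s, 20 s apart). Rats not vocalizing on three consecutive trials were excluded. Next day, rats were tested 2 h after dosing: five shocks, then vocalization duration recorded over 3 min. ID50 (dose for half-maximal inhibition) came from dose–response curves.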

[5] = test system: Rattus norvegicus; experiment: Dose required to inhibit ultrasonic vocalisation on subcutaneous administered; type: functional; conditions: sc, read-out: ID50 (the source's name)
Summary of the method: as §1

Compound Fc1ccc2[nH]cc(CCCCN3CCN(c4ccc5c(c4)OCCO5)CC3)c2c1 has an IC50 [1] of 5 nM, an IC50 [2] of 1 nM and an IC50 [3] of 130 nM.
Work on N#Cc1ccc2[nH]cc(CCCCN3CCN(c4ccccc4C(N)=O)CC3)c2c1 yielded an IC50 [1] of 6.4 nM, an IC50 [2] of 16 nM and an IC50 [3] of 47 nM.
O=c1ccc2cc(N3CCN(CCCCc4c[nH]c5ccc(F)cc45)CC3)ccc2o1 was tested, and the IC50 [1] was 0.7 nM, the IC50 [2] was 0.9 nM and the IC50 [3] was over 100 nM.
With N#Cc1ccc(N2CCN(CCCCc3c[nH]c4ccc(C#N)cc34)CC2)cc1 the IC50 [1] was 1.1 nM, the IC50 [2] was 1.3 nM and the ED50 [4] was 14 mg/kg. It also gave an IC50 [3] of 255 nM.
Work on NC(=O)c1ccc2[nH]cc(CCCCN3CCN(c4ccc5c(c4)OCCO5)CC3)c2c1 yielded an IC50 [2] of 60 nM.
N#Cc1ccc2[nH]cc(CCCCN3CCN(c4cccc5oc(C(N)=O)cc45)CC3)c2c1 showed an IC50 [1] of 1.4 nM, an IC50 [2] of 8.5 nM and an IC50 [3] of 6.6 nM.
N#Cc1ccc2[nH]cc(CCCCN3CCN(c4ccc5occc5c4C(N)=O)CC3)c2c1 showed an IC50 [1] of 3.3 nM, an IC50 [2] of 5.5 nM and an IC50 [3] of 220 nM.
With N#Cc1ccc2[nH]cc(CCCCN3CCN(c4ccc5c(c4)OCO5)CC3)c2c1 the IC50 [1] was 0.7 nM, the IC50 [2] was 0.6 nM and the ED50 [4] was 4 mg/kg. For the same compound, the ED50 [5] was 1 mg/kg and the IC50 [3] was 4.9 nM.
For N#Cc1ccc2[nH]cc(CCCCN3CCN(c4cccc5nsnc45)CC3)c2c1, the IC50 [1] was 1 nM, the IC50 [2] was 1.5 nM and the IC50 [3] was 1.4 nM.
N#Cc1ccc2[nH]cc(CCCCN3CCN(c4ccc5c(c4)CCO5)CC3)c2c1 was tested, and the IC50 [1] was 4 nM, the IC50 [2] was 1 nM and the IC50 [3] was 13 nM.
For N#Cc1ccc2[nH]cc(CCCCN3CCN(c4ccccc4)CC3)c2c1, the IC50 [1] was 400 nM, the IC50 [2] was 1 nM and the IC50 [3] was 3.8 nM.
N#Cc1ccc2[nH]cc(CCCCN3CCN(c4c(C#N)cccc4C#N)CC3)c2c1 gave an IC50 [1] of 40 nM, an IC50 [2] of 2 nM and an IC50 [3] of under 100 nM.
In the case of COc1ccc(Cl)cc1N1CCN(CCCCc2c[nH]c3ccc(C#N)cc23)CC1, the IC50 [1] is reported as 30 nM and the IC50 [2] is reported as 6.8 nM.
With COc1ccc(N2CCN(CCCCc3c[nH]c4ccc(C#N)cc34)CC2)cc1 the IC50 [1] was 1 nM, the IC50 [2] was 0.5 nM and the IC50 [3] was 46 nM.
Compound COc1cccc(N2CCN(CCCCc3c[nH]c4ccc(C#N)cc34)CC2)c1C#N has an IC50 [1] of 5.6 nM, an IC50 [2] of 3.9 nM and an IC50 [3] of 1.4 nM.
For N#Cc1ccc2[nH]cc(CCCCN3CCN(c4ccc5c(c4)CCCO5)CC3)c2c1, the IC50 [1] was 5 nM, the IC50 [2] was 0.9 nM and the IC50 [3] was under 42 nM.
O=C(O)c1ccc2[nH]cc(CCCCN3CCN(c4ccc5c(c4)OCCO5)CC3)c2c1 showed an IC50 [1] of 4 nM and an IC50 [3] of over 100 nM.
For COc1ccc(N2CCN(CCCCc3c[nH]c4ccc(C#N)cc34)CC2)cc1OC, the IC50 [1] was 60 nM, the IC50 [2] was 0.3 nM and the IC50 [3] was 40 nM.
COc1ccccc1N1CCN(CCCCc2c[nH]c3ccc(C#N)cc23)CC1 showed an IC50 [1] of 1 nM, an IC50 [2] of 3 nM and an IC50 [3] of 0.7 nM.
Compound COc1cc(N2CCN(CCCCc3c[nH]c4ccc(C#N)cc34)CC2)ccc1C#N has an IC50 [1] of 14 nM and an IC50 [2] of 3.4 nM.
N#Cc1ccc2[nH]cc(CCCCN3CCN(c4ccc5c(c4)OCCO5)CC3)c2c1 was tested, and the IC50 [1] was 1 nM, the IC50 [2] was 0.4 nM and the IC50 [3] was 5.6 nM.
N#Cc1ccc2[nH]cc(CCCCN3CCN(c4ccc5c(c4)CC(C(N)=O)O5)CC3)c2c1 (centres undefined) gave an IC50 [1] of 3.2 nM, an IC50 [2] of 3.1 nM and an IC50 [3] of 1400 nM.
Compound N#Cc1ccc2[nH]cc(CCCCN3CCN(c4ccc5sc(C(N)=O)cc5c4)CC3)c2c1 has an IC50 [1] of 3.1 nM and an IC50 [2] of 0.3 nM.
N#Cc1ccc2[nH]cc(CCCCN3CCN(c4ccc5[nH]ccc5c4)CC3)c2c1 showed an IC50 [1] of 1.6 nM, an IC50 [2] of 2.4 nM and an IC50 [3] of 5.7 nM.
For O=Cc1ccc2[nH]cc(CCCCN3CCN(c4ccc5c(c4)OCCO5)CC3)c2c1, the IC50 [1] was 0.7 nM, the IC50 [2] was 1 nM and the IC50 [3] was under 100 nM.
N#Cc1cc2cc(N3CCN(CCCCc4c[nH]c5ccc(F)cc45)CC3)ccc2o1 was tested, and the IC50 [1] was 5 nM, the IC50 [2] was 3 nM and the IC50 [3] was over 100 nM.
With Fc1ccc2[nH]cc(CCCCN3CCN(c4ccc5c(c4)OCO5)CC3)c2c1 the IC50 [1] was 4 nM, the IC50 [2] was 1 nM and the IC50 [3] was under 100 nM.
Compound c1ccc2c(CCCCN3CCN(c4ccc5c(c4)OCCO5)CC3)c[nH]c2c1 has an IC50 [1] of 8 nM, an IC50 [2] of 10 nM and an IC50 [3] of over 100 nM.
Work on NC(=O)c1cc2cc(N3CCN(CCCCc4c[nH]c5ccc(F)cc45)CC3)ccc2o1 yielded an IC50 [1] of 3 nM, an IC50 [2] of 0.3 nM and an IC50 [3] of over 100 nM.
Compound CCOCCOCCOc1cccc(N2CCN(CCCCc3c[nH]c4ccc(C#N)cc34)CC2)c1C#N has an IC50 [1] of 2 nM, an IC50 [2] of 3.2 nM and an IC50 [3] of 28 nM.
With N#Cc1ccc2[nH]cc(CCCCN3CCN(c4ccc(C(N)=O)cc4)CC3)c2c1 the IC50 [1] was 118 nM, the IC50 [2] was 0.6 nM and the IC50 [3] was over 270 nM.
In the case of COc1ccc2[nH]cc(CCCCN3CCN(c4ccc5c(c4)OCCO5)CC3)c2c1, the IC50 [2] is reported as 100 nM.
N#Cc1ccc(N2CCN(CCCCc3c[nH]c4ccc(F)cc34)CC2)cc1 showed an IC50 [1] of 40 nM, an IC50 [2] of 2 nM and an IC50 [3] of over 100 nM.
For O/N=C/c1ccc2[nH]cc(CCCCN3CCN(c4ccc5c(c4)OCCO5)CC3)c2c1, the IC50 [1] was 0.4 nM, the IC50 [2] was 5 nM and the IC50 [3] was 9.4 nM.
Work on N#Cc1ccc2[nH]cc(CCCCN3CCN(c4ccc5oc(=O)ccc5c4)CC3)c2c1 yielded an IC50 [1] of 0.1 nM, an IC50 [2] of 0.7 nM and an ED50 [4] of 4 mg/kg. The ED50 [5] was 0.5 mg/kg and the IC50 [3] was 740 nM.
Work on Oc1ccc2[nH]cc(CCCCN3CCN(c4ccc5c(c4)OCCO5)CC3)c2c1 yielded an IC50 [1] of 0.2 nM, an IC50 [2] of 0.5 nM and an IC50 [3] of 77 nM.
N#Cc1ccc2[nH]cc(CCCCN3CCN(c4ccc(O)cc4)CC3)c2c1 was tested, and the IC50 [1] was 6 nM, the IC50 [2] was 0.5 nM and the IC50 [3] was 35 nM.
With N#Cc1ccc2[nH]cc(CCCCN3CCN(c4ccc(C#N)c(C#N)c4)CC3)c2c1 the IC50 [1] was 12 nM and the IC50 [2] was 2 nM.
N#Cc1ccc2[nH]cc(CCCCN3CCN(c4ccc(F)cc4)CC3)c2c1 was tested, and the IC50 [2] was 1 nM, the ED50 [4] was 7 mg/kg and the ED50 [5] was 3 mg/kg. It also gave an IC50 [3] of 4.2 nM.
For N#Cc1ccc2[nH]cc(CCCCN3CCN(c4cccc5cc(C(N)=O)oc45)CC3)c2c1, the IC50 [1] was 1.9 nM, the IC50 [2] was 2.6 nM and the IC50 [3] was 39 nM.
Clc1ccc2[nH]cc(CCCCN3CCN(c4ccc5c(c4)OCCO5)CC3)c2c1 showed an IC50 [1] of 40 nM, an IC50 [2] of 20 nM and an IC50 [3] of over 100 nM.
N#Cc1ccc2[nH]cc(CCCCN3CCN(c4ccc5occc5c4)CC3)c2c1 gave an IC50 [1] of 8.7 nM, an IC50 [2] of 3.9 nM and an IC50 [3] of 8 nM.
N#Cc1ccc2[nH]cc(CCCCN3CCN(c4ccc5nsnc5c4)CC3)c2c1 showed an IC50 [1] of 2 nM, an IC50 [2] of 3.1 nM and an ED50 [5] of 3 mg/kg. It also gave an IC50 [3] of 31 nM.
For N#Cc1ccc2[nH]cc(CCCCN3CCN(c4ccc5[nH]c(C(N)=O)cc5c4)CC3)c2c1, the IC50 [1] was 14 nM, the IC50 [2] was 2 nM and the IC50 [3] was 140 nM.
With N#Cc1ccc2[nH]cc(CCCCN3CCN(c4ccc(O)c(C#N)c4)CC3)c2c1 the IC50 [1] was 400 nM, the IC50 [2] was 0.8 nM and the IC50 [3] was 43 nM.
N#Cc1ccc2[nH]cc(CCCCN3CCN(c4ccc5oc(C#N)cc5c4)CC3)c2c1 was tested, and the IC50 [1] was 0.4 nM, the IC50 [2] was 1 nM and the IC50 [3] was over 630 nM.
Compound N#Cc1ccc2[nH]cc(CCCCN3CCN(c4cc(F)c(C#N)c(F)c4)CC3)c2c1 has an IC50 [1] of 36 nM and an IC50 [2] of 5.4 nM.
COC(=O)c1ccc2[nH]cc(CCCCN3CCN(c4ccc5c(c4)OCCO5)CC3)c2c1 showed an IC50 [1] of 0.6 nM, an IC50 [2] of 50 nM and an IC50 [3] of under 100 nM.
In the case of COc1cc(C#N)ccc1N1CCN(CCCCc2c[nH]c3ccc(C#N)cc23)CC1, the IC50 [1] is reported as 8 nM, the IC50 [2] is reported as 4.1 nM and the IC50 [3] is reported as 6 nM.
